According to ChEMBL document CHEMBL1143652, “Joys of molecules. 2. Endeavors in chemical biology and medicinal chemistry” (J Med Chem, 2005):
Values after ≈ are worked out from the molar mass of the structure shown.

Experiments:
[1] = molecular target: Polyunsaturated fatty acid 5-lipoxygenase (Homo sapiens, UniProt P09917); assay: Effective concentration required to inhibit 5-lipoxygenase by 50%
PC-3 [2] = assay: Inhibitory concentration against PC-3 human prostate carcinoma cell line; Range is 10-15 nM; assay type: functional, cell-based
A549 [3] = assay: Inhibitory concentration against A549 human lung carcinoma cell line; Range is 10-15 nM; assay type: functional, cell-based
1A9/ptx-10 [4] = assay: Inhibitory concentration against 1A9/PTX10 cell line; Range is 10-15 nM; assay type: functional, cell-based; details: Homo sapiens
MCF7 [5] = assay: Inhibitory concentration against MCF-7 human breast carcinoma cell line; Range is 10-15 nM; assay type: functional, cell-based
A2780 [6] = assay: Inhibitory concentration against A2780/AD10 cell line; Range is 10-15 nM; assay type: functional, cell-based; details: Homo sapiens
1A9 [7] = assay: Inhibitory concentration against 1A9 human ovarian carcinoma cell line; Range is 10-15 nM; assay type: functional, cell-based
A549 [8] = assay: Inhibitory concentration against A549 human lung carcinoma cell line; Range is 2-5 nM; assay type: functional, cell-based
A2780 [9] = assay: Inhibitory concentration against A2780/AD10 cell line; Range is 2-5 nM; assay type: functional, cell-based; details: Homo sapiens
1A9 [10] = assay: Inhibitory concentration against 1A9 human ovarian carcinoma cell line; Range is 2-5 nM; assay type: functional, cell-based
1A9/ptx-10 [11] = assay: Inhibitory concentration against 1A9/PTX10 cell line; Range is 2-5 nM; assay type: functional, cell-based; details: Homo sapiens
PC-3 [12] = assay: Inhibitory concentration against PC-3 human prostate carcinoma cell line; Range is 2-5 nM; assay type: functional, cell-based
MCF7 [13] = assay: Inhibitory concentration against MCF-7 human breast carcinoma cell line; Range is 2-5 nM; assay type: functional, cell-based
[14] = molecular target: T1, Sodium channel alpha subunits; brain (Types I, II, III) (Homo sapiens, UniProt P35498+Q99250+Q9NY46); assay: Inhibitory concentration against synaptosome using [3H]PbTx-3
[15] = molecular target: T1, Sodium channel alpha subunits; brain (Types I, II, III); assay: Inhibitory concentration against synaptosomes using [3H]PbTx-3; assay type: subcellular
[16] = molecular target: T1, Sodium channel alpha subunits; brain (Types I, II, III)
MOLT-4 [17] = assay: Inhibitory concentration against MOLT-4 human T-cells; assay type: functional, cell-based
MOLT-4 [18] = assay: Inhibitory concentration against MOLT-4 human T-cells; 10e-11; assay type: functional, cell-based
Gallus gallus = assay: In vivo inhibition of angiogenesis in the chick chorioallantoic membrane (CAM) assay; assay type: functional
[19] = molecular target: T2, Integrin alpha-IIb/beta-3 (Homo sapiens, UniProt P05106+P08514); assay: Inhibitory concentration against integrin alpha-2b beta3; assay type: protein-complex assay
[20] = molecular target: T2, Integrin alpha-IIb/beta-3; assay: Inhibitory concentration against alpha IIb beta-3 receptor; assay type: protein-complex assay
A2780 [21] = assay: Inhibitory concentration against A2780/AD10 cell line; Inactive upto 1 uM; assay type: functional, cell-based, Homo sapiens
PC-3 [22] = assay: Inhibitory concentration against PC-3 human prostate carcinoma cell line; Inactive upto 1 uM; assay type: functional, cell-based
1A9 [23] = assay: Inhibitory concentration against 1A9 human ovarian carcinoma cell line; Inactive upto 1 uM; assay type: functional, cell-based
MCF7 [24] = assay: Inhibitory concentration against MCF-7 human breast carcinoma cell line; Inactive upto 1 uM; assay type: functional, cell-based
A549 [25] = assay: Inhibitory concentration against A549 human lung carcinoma cell line; Inactive upto 1 uM; assay type: functional, cell-based
1A9/ptx-10 [26] = assay: Inhibitory concentration against 1A9/PTX10 cell line; Inactive upto 1 uM; assay type: functional, cell-based, Homo sapiens
[27] = Inhibitory concentration against LN229 cell proliferation; assay type: functional, cell-based; details: Homo sapiens, LN-229
[28] = molecular target: Peptidyl-prolyl cis-trans isomerase FKBP1A (Homo sapiens, UniProt P62942); assay: Inhibitory concentration against binding to FKBP12
P388 [29] = assay: Cytotoxicity against leukemia P-388 tumor cells; assay type: functional; details: Mus musculus, read-out: ED50 (the source's name)
P388 [30] = assay: Cytotoxicity against P-388 cancer cell line; assay type: functional, Homo sapiens; details: Mus musculus, read-out: ED50 (the source's name)
[31] = molecular target: T3, Peroxisome proliferator-activated receptor delta (Homo sapiens, UniProt Q03181); assay: Effective concentration towards PPAR delta
[32] = molecular target: T3, Peroxisome proliferator-activated receptor delta; assay: Effective concentration against PPAR delta receptor
OVCAR-3 [33] = assay: Cytotoxicity by measuring inhibitory concentration against ovcar-3 tumor cell line; assay type: functional, cell-based, Homo sapiens; details: Homo sapiens, OVCAR-3
OVCAR-3 [34] = assay: Cytotoxicity by measuring inhibitory concentration against ovcar-3 tumor cell line; 10e-10; assay type: functional, cell-based; details: Homo sapiens
Bile acid receptor [35] = molecular target: T4, Bile acid receptor (Homo sapiens, UniProt Q96RI1); assay: Effective concentration towards farnesoid X receptor (FXR); Range is 5-10 uM
Bile acid receptor [36] = molecular target: T4, Bile acid receptor; assay: Effective concentration against farnesoid X receptor (FXR); range is 5-10 uM
OVCAR-3 [37] = assay: Cytotoxicity by measuring inhibitory concentration against ovcar-3 tumor cell line; Inactive; assay type: functional, cell-based, Homo sapiens
1A9 [38] = assay: Inhibitory concentration against human ovarian 1A9 tumor cells; assay type: functional, cell-based
[39] = molecular target: Tubulin beta-4B chain (Homo sapiens) (UniProt P68371); assay: (§1) Tubulin polymerization at a concentration of 100 uM incubated for 90 minutes
Method in brief: (§2)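 Tubulin polymerization was read as percent polymerization, with test drug at 100 µM and a 90 min incubation.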

[40] = molecular target: Tubulin beta-4B chain (Homo sapiens) (UniProt P68371); assay: as §1; assay type: functional; method in brief: as §2

T1 sequence (Q99250 whole entry, looked up, other chains not shown): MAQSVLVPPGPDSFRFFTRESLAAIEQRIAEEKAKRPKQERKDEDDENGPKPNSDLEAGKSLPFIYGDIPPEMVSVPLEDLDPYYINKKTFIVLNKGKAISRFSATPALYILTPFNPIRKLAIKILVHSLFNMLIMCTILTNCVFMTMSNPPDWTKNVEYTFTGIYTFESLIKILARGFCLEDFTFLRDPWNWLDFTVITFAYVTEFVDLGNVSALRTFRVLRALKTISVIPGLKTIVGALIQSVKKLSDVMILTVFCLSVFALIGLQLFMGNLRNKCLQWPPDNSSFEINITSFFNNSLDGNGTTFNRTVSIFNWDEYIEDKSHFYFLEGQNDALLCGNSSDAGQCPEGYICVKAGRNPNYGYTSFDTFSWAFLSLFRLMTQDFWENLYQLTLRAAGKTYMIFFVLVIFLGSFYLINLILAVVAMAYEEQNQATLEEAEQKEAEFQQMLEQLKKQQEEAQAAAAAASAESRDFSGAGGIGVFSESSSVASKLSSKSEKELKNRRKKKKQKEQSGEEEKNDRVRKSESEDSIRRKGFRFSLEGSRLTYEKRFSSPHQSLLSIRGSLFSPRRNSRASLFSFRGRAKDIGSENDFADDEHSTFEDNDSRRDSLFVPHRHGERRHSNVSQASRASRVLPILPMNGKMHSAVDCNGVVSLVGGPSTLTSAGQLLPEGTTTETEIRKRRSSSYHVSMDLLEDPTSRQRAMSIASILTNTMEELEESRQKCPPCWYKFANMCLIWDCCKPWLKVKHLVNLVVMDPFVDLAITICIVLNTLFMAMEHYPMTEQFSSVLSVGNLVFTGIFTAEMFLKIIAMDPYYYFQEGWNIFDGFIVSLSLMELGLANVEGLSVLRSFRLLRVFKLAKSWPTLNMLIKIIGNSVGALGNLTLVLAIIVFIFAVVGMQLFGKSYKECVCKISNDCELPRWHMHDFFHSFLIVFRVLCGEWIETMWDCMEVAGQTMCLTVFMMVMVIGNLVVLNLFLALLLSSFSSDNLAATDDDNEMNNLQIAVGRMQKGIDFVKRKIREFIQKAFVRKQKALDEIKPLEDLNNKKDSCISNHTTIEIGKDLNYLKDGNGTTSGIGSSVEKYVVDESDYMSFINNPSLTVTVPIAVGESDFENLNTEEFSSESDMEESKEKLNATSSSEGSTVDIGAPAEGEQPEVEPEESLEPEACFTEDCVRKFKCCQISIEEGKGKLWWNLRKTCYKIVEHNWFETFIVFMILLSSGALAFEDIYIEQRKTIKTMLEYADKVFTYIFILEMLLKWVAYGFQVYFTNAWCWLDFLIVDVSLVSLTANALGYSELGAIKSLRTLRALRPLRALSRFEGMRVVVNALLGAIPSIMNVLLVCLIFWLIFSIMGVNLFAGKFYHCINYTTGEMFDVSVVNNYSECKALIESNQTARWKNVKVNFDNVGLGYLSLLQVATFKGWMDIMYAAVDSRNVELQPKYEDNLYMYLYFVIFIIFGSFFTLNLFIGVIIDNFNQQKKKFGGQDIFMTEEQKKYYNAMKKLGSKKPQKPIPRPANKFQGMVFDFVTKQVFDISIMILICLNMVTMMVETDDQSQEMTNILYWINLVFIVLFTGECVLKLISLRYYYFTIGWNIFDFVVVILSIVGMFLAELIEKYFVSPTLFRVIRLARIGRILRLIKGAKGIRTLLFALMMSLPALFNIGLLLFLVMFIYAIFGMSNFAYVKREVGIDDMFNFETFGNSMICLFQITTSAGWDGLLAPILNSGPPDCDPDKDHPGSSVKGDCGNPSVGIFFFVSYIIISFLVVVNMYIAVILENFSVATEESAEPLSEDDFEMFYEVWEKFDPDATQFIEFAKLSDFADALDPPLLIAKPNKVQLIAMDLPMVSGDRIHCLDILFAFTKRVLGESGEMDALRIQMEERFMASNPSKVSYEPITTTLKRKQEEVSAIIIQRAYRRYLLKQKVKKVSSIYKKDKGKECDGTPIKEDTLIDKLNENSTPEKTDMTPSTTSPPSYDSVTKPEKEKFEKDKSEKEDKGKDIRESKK
T1 sequence (Q9NY46 whole entry, looked up, other chains not shown): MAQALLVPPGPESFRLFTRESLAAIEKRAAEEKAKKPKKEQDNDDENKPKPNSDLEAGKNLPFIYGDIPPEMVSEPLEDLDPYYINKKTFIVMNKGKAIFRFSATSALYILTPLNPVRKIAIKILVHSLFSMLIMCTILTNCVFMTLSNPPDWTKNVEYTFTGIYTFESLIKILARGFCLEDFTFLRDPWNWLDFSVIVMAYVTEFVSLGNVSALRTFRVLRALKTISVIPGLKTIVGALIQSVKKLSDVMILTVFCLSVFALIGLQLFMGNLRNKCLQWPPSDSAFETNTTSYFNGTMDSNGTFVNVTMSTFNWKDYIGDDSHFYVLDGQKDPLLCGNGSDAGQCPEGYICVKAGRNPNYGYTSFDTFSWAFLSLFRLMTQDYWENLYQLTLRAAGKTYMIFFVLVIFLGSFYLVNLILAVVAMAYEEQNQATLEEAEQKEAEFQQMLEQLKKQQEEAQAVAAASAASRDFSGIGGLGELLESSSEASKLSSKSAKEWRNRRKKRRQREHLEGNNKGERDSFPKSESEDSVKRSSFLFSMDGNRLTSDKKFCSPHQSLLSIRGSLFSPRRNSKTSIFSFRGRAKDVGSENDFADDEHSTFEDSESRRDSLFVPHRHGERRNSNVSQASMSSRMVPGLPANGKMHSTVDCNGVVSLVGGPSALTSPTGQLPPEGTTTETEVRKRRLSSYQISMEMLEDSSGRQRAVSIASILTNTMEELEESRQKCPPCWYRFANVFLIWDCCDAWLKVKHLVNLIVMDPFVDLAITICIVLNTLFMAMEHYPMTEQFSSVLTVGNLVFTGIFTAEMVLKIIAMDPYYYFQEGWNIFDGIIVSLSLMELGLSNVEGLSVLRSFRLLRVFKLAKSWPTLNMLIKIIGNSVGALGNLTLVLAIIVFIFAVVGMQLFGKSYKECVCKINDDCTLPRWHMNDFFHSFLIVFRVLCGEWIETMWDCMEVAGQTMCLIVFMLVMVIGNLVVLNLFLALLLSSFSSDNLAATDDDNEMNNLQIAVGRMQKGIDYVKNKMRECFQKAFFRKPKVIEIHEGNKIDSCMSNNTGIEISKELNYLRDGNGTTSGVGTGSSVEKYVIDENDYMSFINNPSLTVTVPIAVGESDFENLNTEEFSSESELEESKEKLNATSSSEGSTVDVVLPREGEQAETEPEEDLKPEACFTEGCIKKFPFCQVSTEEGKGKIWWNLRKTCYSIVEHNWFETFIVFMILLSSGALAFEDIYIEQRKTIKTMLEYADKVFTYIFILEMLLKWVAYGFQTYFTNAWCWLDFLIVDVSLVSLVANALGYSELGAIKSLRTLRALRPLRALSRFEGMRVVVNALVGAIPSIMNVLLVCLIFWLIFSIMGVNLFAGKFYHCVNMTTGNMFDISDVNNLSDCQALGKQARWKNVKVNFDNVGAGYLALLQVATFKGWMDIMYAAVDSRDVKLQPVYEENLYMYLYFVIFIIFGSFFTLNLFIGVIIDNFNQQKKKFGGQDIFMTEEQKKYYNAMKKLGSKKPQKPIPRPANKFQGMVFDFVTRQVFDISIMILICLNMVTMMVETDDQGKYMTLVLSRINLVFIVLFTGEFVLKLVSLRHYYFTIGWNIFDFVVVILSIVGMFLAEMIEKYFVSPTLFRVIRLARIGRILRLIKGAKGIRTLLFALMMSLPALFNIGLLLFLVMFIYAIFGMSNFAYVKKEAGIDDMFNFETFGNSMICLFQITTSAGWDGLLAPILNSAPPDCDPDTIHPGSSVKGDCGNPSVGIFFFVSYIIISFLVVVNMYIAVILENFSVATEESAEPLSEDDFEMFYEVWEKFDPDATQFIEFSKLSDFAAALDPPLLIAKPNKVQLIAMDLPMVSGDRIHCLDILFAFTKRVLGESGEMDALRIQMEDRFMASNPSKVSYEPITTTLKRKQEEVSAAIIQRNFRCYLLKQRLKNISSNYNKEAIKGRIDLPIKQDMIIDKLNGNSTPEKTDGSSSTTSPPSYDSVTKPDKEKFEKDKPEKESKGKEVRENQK
Chain of Tubulin beta-4B chain (Homo sapiens) (P68371 whole entry): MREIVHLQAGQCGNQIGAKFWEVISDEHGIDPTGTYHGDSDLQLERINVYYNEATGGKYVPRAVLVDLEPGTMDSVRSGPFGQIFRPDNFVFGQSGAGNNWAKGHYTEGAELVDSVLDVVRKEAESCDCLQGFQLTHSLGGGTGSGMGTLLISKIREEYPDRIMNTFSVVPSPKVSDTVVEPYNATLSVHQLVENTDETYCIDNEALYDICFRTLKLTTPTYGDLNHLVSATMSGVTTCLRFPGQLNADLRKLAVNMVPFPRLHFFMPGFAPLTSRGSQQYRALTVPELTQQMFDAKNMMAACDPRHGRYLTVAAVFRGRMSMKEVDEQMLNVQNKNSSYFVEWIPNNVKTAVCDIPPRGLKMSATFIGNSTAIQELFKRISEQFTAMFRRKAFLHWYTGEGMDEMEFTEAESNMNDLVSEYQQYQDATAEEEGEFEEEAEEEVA
T3 sequence (Q03181 whole entry): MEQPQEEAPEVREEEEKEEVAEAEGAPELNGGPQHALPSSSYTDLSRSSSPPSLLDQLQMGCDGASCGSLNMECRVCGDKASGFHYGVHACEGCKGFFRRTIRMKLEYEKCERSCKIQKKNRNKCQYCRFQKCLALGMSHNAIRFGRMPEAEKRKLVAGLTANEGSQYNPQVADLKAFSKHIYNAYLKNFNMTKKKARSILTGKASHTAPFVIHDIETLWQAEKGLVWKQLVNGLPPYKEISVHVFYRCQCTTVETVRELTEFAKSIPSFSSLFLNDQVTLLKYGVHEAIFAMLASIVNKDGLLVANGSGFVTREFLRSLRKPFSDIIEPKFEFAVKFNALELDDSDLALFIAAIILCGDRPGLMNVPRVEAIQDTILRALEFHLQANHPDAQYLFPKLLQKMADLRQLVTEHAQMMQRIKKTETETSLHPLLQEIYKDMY
Chain of Peptidyl-prolyl cis-trans isomerase FKBP1A (P62942 whole entry): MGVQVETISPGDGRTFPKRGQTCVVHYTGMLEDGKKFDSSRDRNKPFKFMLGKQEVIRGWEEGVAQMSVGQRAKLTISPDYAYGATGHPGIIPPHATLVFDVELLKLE

Compound `O=C(O)CCC[C@H](O)\C=C/C=C/C=C/[C@H](O)C/C=C\CCCCC(F)(F)F` has an EC50 [1] of 3 nM.

For `CC(C)[C@@H]1NC(=O)[C@@H](NC(=O)[C@H](O)C(C)C)Cc2ccc3c(c2)[C@]24C5=C(N=C1O5)c1nc(Cl)c(o1)-c1c(Cl)[nH]c5cccc(c15)-c1cccc2c1N[C@@H]4O3`, the IC50 (PC-3 [2]) was 15 nM, the IC50 (A549 [3]) was 15 nM and the IC50 (1A9/ptx-10 [4]) was 15 nM. It also gave an IC50 (MCF7 [5]) of 15 nM, an IC50 (A2780 [6]) of 15 nM and an IC50 (1A9 [7]) of 15 nM.

In the case of `[H][C@]12Nc3c4cccc3[C@]13C1=C(N=C(O1)[C@H](C(C)C)NC(=O)[C@@H](NC(=O)[C@@H](O)C(C)C)Cc1ccc(c3c1)O2)c1nc(Cl)c(o1)-c1c(Cl)[nH]c2cccc-4c12` [DIAZONAMIDE A], the IC50 (A549 [8]) is reported as 5 nM, the IC50 (A2780 [9]) is reported as 5 nM and the IC50 (1A9 [10]) is reported as 5 nM. For the same compound, the IC50 (1A9/ptx-10 [11]) was 5 nM, the IC50 (PC-3 [12]) was 5 nM and the IC50 (MCF7 [13]) was 5 nM.

In the case of `C=C(C=O)C[C@@H]1C[C@H](O)[C@]2(C)O[C@@H]3C[C@@H]4O[C@@H]5C[C@]6(C)O[C@]7(C)CC[C@@H]8O[C@@H]9C[C@]%10(C)O[C@@H]%11C(C)=CC(=O)O[C@H]%11C[C@H]%10O[C@H]9C[C@@H](C)[C@H]8O[C@H]7C[C@H]6O[C@@]5(C)C/C=C\[C@H]4O[C@H]3C[C@H]2O1` [BREVETOXIN B], the IC50 [14] is reported as 15.02 nM, the IC50 [15] is reported as 15.02 nM and the Binding [16] is reported as 18 nM.

Compound `COC(=O)N/C(C)=C1/C(=C/COC(=O)c2ccc([N+](=O)[O-])cc2)[C@@](O)(CC=O)C#C/C=C\C#C[C@@H]1O` has an IC50 (MOLT-4 [17]) of 0.044 nM and an IC50 (MOLT-4 [18]) of 0.044 nM.

For `N=C(N)NCCOc1ccc(C(=O)NC[C@H](NS(=O)(=O)c2ccccc2)C(=O)O)cc1[N+](=O)[O-]`, the Dose (Gallus gallus) was 30 ug/embryo.

In the case of `N=C(N)N1CCN(c2ccc(C(=O)NC[C@H](NS(=O)(=O)c3c(O)ccc4ccccc34)C(=O)O)cc2[N+](=O)[O-])CC1`, the IC50 [19] is reported as 14 nM and the IC50 [20] is reported as 14 nM.

With `CC(C)[C@@H]1NC(=O)[C@@H](NC(=O)OCc2ccccc2)Cc2ccc3c(c2)[C@]2(C4=C(C=O)N=C1O4)c1cccc(Br)c1N[C@@H]2O3` the IC50 (A2780 [21]) was “Inactive”, the IC50 (PC-3 [22]) was “Inactive” and the IC50 (1A9 [23]) was “Inactive”. The IC50 (MCF7 [24]) was “Inactive”, the IC50 (A549 [25]) was “Inactive” and the IC50 (1A9/ptx-10 [26]) was “Inactive”.

With `COc1c(C(C)n2cnc3ncccc32)ccc2c1C=CC(C)(C)O2` (stereo not given) the IC50 [27] was 26000 nM.

In the case of `CO[C@H]1C[C@@H]2CC[C@@H](C)[C@@](O)(O2)C(=O)C(=O)N2CCCC[C@H]2C(=O)N[C@H](CCc2ccccc2)C(=O)NCC(=O)N(C)CC(=O)O[C@H]1C`, the IC50 [28] is reported as 9.6 nM.

In the case of `C=C(C=O)C[C@@H]1C[C@H](O)[C@]2(C)O[C@@H]3C[C@@H]4O[C@@H]5C[C@]6(C)O[C@]7(C)C(C)=CC(=O)O[C@H]7C[C@H]6O[C@@]5(C)C/C=C\[C@H]4O[C@H]3C[C@H]2O1` [TRUNCATED BREVETOXIN B], the IC50 [14] is reported as > 10000 nM, the IC50 [15] is reported as > 10000 nM and the Binding [16] is reported as 18 nM.

With `CC(C)=CC[C@@H]1C(=O)C2=C(OC(C)(C)C=C2)C(=O)[C@@]12OC(=O)C1=C[C@]3(O)C[C@H]4C(C)(C)OC(CC=C(C)C)(C3=O)[C@]14O2` [LATERIFLORONE] the EC50 (P388 [29]) was 5.4 mg/L (≈ 9.33 µM) and the EC50 (P388 [30]) was 5.4 mg/L (≈ 9.33 µM).

`CC(C)N(Cc1cccc2c1OC(C)(C)C=C2)C(=O)c1ccc(-c2ccccc2)cc1` gave an EC50 [31] of 1000 nM and an EC50 [32] of 1 nM.

With `CC(=O)OC1C(=O)[C@@]2(C)[C@H]([C@H](OC(=O)c3ccsc3)[C@]3(O)C[C@H](OC(=O)[C@H](O)[C@@H](NC(=O)c4ccccc4)c4ccccc4)C(C)=C1C3(C)C)[C@]1(OC(C)=O)CO[C@@H]1C[C@@H]2O` (stereo not given in full) the IC50 (OVCAR-3 [33]) was 0.671 nM and the IC50 (OVCAR-3 [34]) was 0.67 nM.

In the case of `CC(C)[C@H](O)C(=O)N[C@H]1Cc2ccc(O)c(c2)[C@]2(C(=O)Nc3ccccc32)C2=C(CO)N=C(O2)[C@H](C(C)C)NC1=O`, the IC50 (A2780 [21]) is reported as “Inactive”, the IC50 (PC-3 [22]) is reported as “Inactive” and the IC50 (1A9 [23]) is reported as “Inactive”. For the same compound, the IC50 (MCF7 [24]) was “Inactive”, the IC50 (A549 [25]) was “Inactive” and the IC50 (1A9/ptx-10 [26]) was “Inactive”.

`COc1c(CN(C(=O)C2CC2)c2ccccc2)ccc2c1OC(C)(C)C=C2` showed an EC50 (Bile acid receptor [35]) of 10000 nM and an EC50 (Bile acid receptor [36]) of 10000 nM.

In the case of `CC(=O)O[C@@H]1C2=C(C)[C@H](OC(=O)[C@H](O)[C@@H](NC(=O)c3ccccc3)c3ccccc3)C[C@@](O)([C@@H](OC(=O)c3ccccc3)c3ccccc3[C@H]1OC(C)=O)C2(C)C`, the IC50 (OVCAR-3 [37]) is reported as “Not Active”.

Work on `CO[C@]12C=C[C@](C)(O1)[C@@H](OC(=O)/C=C/c1cn(C)cn1)C[C@H]1C(C)=CC[C@H](C(C)C)[C@H]1/C=C\2COC1OCC(O)C(O)C1OC(C)=O` (stereo not given in full) yielded an IC50 (1A9 [38]) of 40 nM, a TP [39] of 54% and a TP [40] of 54%.
